RBBP9 inhibitor: blocks human serine hydrolase RBBP9; O75884; recombinant RBBP9, FP-Rh probe fluorescence polarization; inhibition, % at 7.94 µM; actives 0.2% (n = 220,000); AID 1515;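 active = inhibition above the campaign mean of all tested compounds plus 3 SD, cut at about 14% in these data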
Target sequence (O75884 whole entry, looked up): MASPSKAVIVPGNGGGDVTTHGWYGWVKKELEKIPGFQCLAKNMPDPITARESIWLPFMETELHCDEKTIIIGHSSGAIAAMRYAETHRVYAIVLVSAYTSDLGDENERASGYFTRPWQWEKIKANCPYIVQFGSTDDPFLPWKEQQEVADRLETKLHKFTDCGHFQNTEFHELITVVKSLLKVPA
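Measured by – fluorescence polarization · Test system – RBBP9 protein · Input – 2.5 µM RBBP9 dispensing solution, before mixing · Measure – percent inhibition from mP, scaled between DMSO and no-protein wells · Benchmarks – DMSO-treated enzyme wells and wells lacking RBBP9 · Times – preincubation 30 min plus labeling 45 min at 25 °C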
TbHK1 inh: T. brucei hexokinase 1 inhibition | inhibition, % at 10 µM | recombinant TbHK1, G6PDH-coupled NADH A340 | actives 0.11% (n = 220,000);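 active = inhibition of 50% or more in the single-dose primary screen; inactive = inhibition below 50%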
PfM18AAP inh-1: PfM18AAP enzyme inhibition | recombinant PfM18AAP, H-Glu-NHMec fluorogenic cleavage | inhibition, % at 7.35 µM | actives 1.2% (n = 290,000) | AID 1822;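 active = inhibition above the campaign mean inhibition over all tested compounds plus 3 SD, cut at about 28% in these data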
Lipid droplet: hepatic lipid droplet formation modulation. inhibition, % at 6.5 µM. actives 0.4% (n = 240,000). AML12 mouse hepatocytes, oleate lipid droplets, BODIPY imaging;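 active = lipid droplet intensity inhibited by at least 50%, with more than 500 cells counted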
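Assay system: AML12 hepatocytes (mouse); Probe or stimulus: oleic acid at 100 µM to induce lipid droplet formation; Dosing: compound at 6.5 µM only; Schedule: compound with oleate, overnight; Detection: fluorescence imaging, 20x objective, two fields per well; Measure: % inhibition of lipid droplet signal.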
zVAD death inh: blocks zVAD induced death of L929 cells | viability rescue, % at 10 µM | AID 1377 | actives 0.38% (n = 220,000) | L929 zVAD necroptosis rescue, ATP luminescence, 24 h; with zVAD 60 µM;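 active = activation, scaled between plate controls, above about 75%, limit read from the data; inactive = activation under that limit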
TNF necrop inh: TNF-alpha cell death inhibition in Jurkat FADD-/- cells; Jurkat FADD-/- TNF necroptosis rescue, ATP luminescence, 24 h; 0 = TNF only, 100 = no-TNF cells; activation (protection from cell death), % at 10 µM; actives 0.068% (n = 220,000); AID 463075;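 active = activation, meaning protection from cell death, of at least 50% relative to plate controls; inactive = activation below 50%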;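 note: necroptosis triggered by 40 ng/mL TNF-alpha added together with compound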
PfM18AAP inh-2: PfM18AAP inhibition, confirmation; recombinant PfM18AAP, H-Glu-NHMec fluorogenic cleavage; inhibition, % at 7.35 µM; shares compounds with PfM18AAP inh-1; actives 28% (n = 2,400);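 active = mean inhibition over replicate wells above the hit cutoff set for the earlier primary screen, cut at about 29% in these data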
CTSL1 counter: counter-screen for PFM18AAP inhibitors: confirmation of human cathepsin L inhibitors; purified cathepsin L1, Z-Leu-Arg-MCA fluorescence; inhibition, % at 5.96 µM; shares compounds with PfM18AAP inh-1; 2,400 tested, under 10 active;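 active = average inhibition across replicates above the hit cutoff set in the earlier primary screen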
Target sequence (P07711 whole entry, looked up): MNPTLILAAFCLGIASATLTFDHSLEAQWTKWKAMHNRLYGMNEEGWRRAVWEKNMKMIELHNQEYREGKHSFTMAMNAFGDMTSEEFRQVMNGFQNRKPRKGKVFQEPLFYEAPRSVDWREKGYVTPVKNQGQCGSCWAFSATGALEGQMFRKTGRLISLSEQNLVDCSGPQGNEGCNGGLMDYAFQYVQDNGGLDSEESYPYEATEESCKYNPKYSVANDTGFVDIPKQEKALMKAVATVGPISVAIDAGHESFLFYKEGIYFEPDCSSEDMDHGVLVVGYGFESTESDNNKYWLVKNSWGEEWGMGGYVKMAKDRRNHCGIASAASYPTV
A number is an active result; . = inactive; / = no result shown. The list is not random: actives were taken first. Their share in the collection is about 2%.

SMILES	RBBP9 inhibitor	TbHK1 inh	PfM18AAP inh-1	Lipid droplet	zVAD death inh	TNF necrop inh	PfM18AAP inh-2	CTSL1 counter
CN1C(=O)C2C(c3ccc(N(C)C)cc3)=NN(Cc3ccccc3)C2C1=O (stereo unspecified)	.	.	.	.	.	.	/	/
CCN1/C(=C/C(=O)c2ccco2)Sc2ccccc21	.	.	46	/	.	.	.	.
NC(=S)N/N=C/c1coc2ccc(O)cc2c1=O	.	.	69	.	.	.	42	.
Cc1ccc(C)c(NC(=S)c2ccccn2)c1	.	.	.	/	.	.	/	/
Cc1ccccc1C(=O)NNc1ccc([N+](=O)[O-])cc1	.	.	60	.	.	.	48	.
O=[N+]([O-])c1cc(-c2ccc(/C=N/n3cnnc3)o2)ccc1Cl	/	/	.	.	/	/	/	/
CN=c1scc(-c2ccc(F)cc2)n1/N=C/c1ccc(O)c(O)c1	.	.	54	.	.	.	48	.
CCOC(=O)c1c(NC(=O)OC)sc(C(=O)N(CC)CC)c1C	.	.	33	.	.	.	.	.
CCN(CC)c1cc(C)c2cc(NC(=O)CNC(C)=O)ccc2n1	.	.	.	/	.	.	/	/
Cc1ccccc1OCCNC(=O)CSc1ccc(C(F)(F)F)cc1[N+](=O)[O-]	.	.	.	.	.	.	/	/
O=C(O)CCn1c2c(c3ccccc31)CCCC2	.	.	45	.	.	.	.	.
Cc1cc(-c2ccc(/C=N/n3cnnc3)o2)c(C)c([N+](=O)[O-])c1	/	/	43	.	/	/	.	.
OC1COC(OCC2OC(OCc3ccccc3)C(O)C(O)C2O)C(O)C1O (stereo unspecified)	.	.	35	.	.	.	.	.
COC(=O)[C@@]1(Cc2ccc(F)cc2)[C@H]2c3cc(C(=O)N4CCCC4)n(CCO)c3C[C@H]2CN1C(=O)c1ccccc1	.	.	.	/	.	.	/	/
COc1cc([N+](=O)[O-])ccc1-c1ccc(/C=N\n2cnnc2)o1	/	/	44	.	/	/	.	.
CSc1cccc(NC(=O)Nc2ccccc2)c1	.	.	.	.	.	.	/	/
O=C(NCCc1ccc(O)c(O)c1)C1COc2ccccc2O1 (stereo unspecified)	/	/	80.1	.	/	/	62.0	.
Cc1cc(C)c(-n2c(SCCS(=O)(=O)c3ccc(F)cc3)n[nH]c2=O)c(C)c1	.	.	41	.	.	.	.	.
COc1ccc(N2C(=O)C(Cl)=C(N3CCOCC3)C2=O)cc1	/	/	33	.	/	/	.	25
CCc1nnc(NC(=O)c2cc(Cl)ccn2)s1	/	/	.	.	/	/	/	/
CC(=O)c1ccc(OCCNS(=O)(=O)c2ccc(-n3cnnn3)c(C)c2)cc1	/	/	.	.	/	/	/	/
CNC(=O)C1C(=S)NC(N)=C(C#N)C1c1ccccc1 (stereo unspecified)	.	.	47.3	.	.	.	.	.
CC(C)(C)c1nnc(NC(=O)c2ccc3c(c2)OCO3)s1	/	/	42.6	.	/	/	.	.
CC(=O)N1c2ccccc2Sc2ccccc21	/	/	.	.	/	/	/	/
COc1ccc(C(C)=O)cc1CSc1nc2ccccc2c(=O)n1-c1ccccc1C	.	.	43	.	.	.	.	.
SMILES	RBBP9 inhibitor	TbHK1 inh	PfM18AAP inh-1	Lipid droplet	zVAD death inh	TNF necrop inh	PfM18AAP inh-2	CTSL1 counter
Cc1ccc(-c2cn3c(=S)[nH]nc3s2)cc1	.	.	64	/	.	.	46	.
NC(=O)c1ccc(N2CCN(c3ccccc3F)CC2)c([N+](=O)[O-])c1	.	.	.	.	.	.	/	/
CO/N=C(\C(=O)O)c1csc(NN=C(C)C)n1	.	.	41	.	.	.	.	.
CCCN1CCN(CC(=O)Nc2nncs2)CC1	/	/	.	.	/	/	/	/
Cc1cccc(NC(=O)C2CCCN2S(=O)(=O)c2ccc(Cl)cc2)n1 (stereo unspecified)	/	/	.	.	/	/	/	/
CCc1ccc(/C=c2\s/c(=C\C(=O)C(C)(C)C)[nH]c2=O)cc1	.	.	.	.	.	.	/	/
N#Cc1cnc2ncnn2c1-c1ccccc1	.	.	55.6	.	.	.	.	.
Cc1nn(C)c(C)c1CCC(=O)O	.	.	.	.	.	.	/	/
COc1ccc(OC)c(S(=O)(=O)N/N=C\c2cn(CC(N)=O)c3ccccc23)c1	/	/	.	.	/	/	/	/
CC1CC(C)CN(S(=O)(=O)c2ccc3oc(=O)ccc3c2)C1 (stereo unspecified)	/	/	.	.	/	/	/	/
O=C(CN1CCN(c2ccc(O)cc2)CC1)Nc1cc(S(=O)(=O)N2CCCC2)ccc1Cl	.	.	36	.	.	.	.	.
NC(=O)c1c(NC(=O)c2cccnc2)sc2c1CCCCC2	/	/	33	.	/	/	.	.
CN(c1ccccc1)S(=O)(=O)c1ccc(C(=O)NCc2ccccn2)cc1	.	.	.	.	.	.	/	/
CCOc1cc(C(c2c(C)[nH][nH]c2=O)c2c(C)[nH][nH]c2=O)cc([N+](=O)[O-])c1O	/	/	.	.	/	/	/	/
CCOC(=O)Nc1ccc(S(=O)(=O)Nn2cnnc2)cc1	.	.	41	/	.	.	47	.
C=CCOc1ccc(Br)cc1CNC(C)(C)C	.	.	.	.	.	.	/	/
Cc1ccc(NC(=O)c2ccccc2NS(=O)(=O)c2ccc(Cl)s2)cc1S(=O)(=O)N1CCOCC1	.	.	.	.	.	.	/	/
NC(=S)Nc1cccc2cccnc12	.	.	32	/	.	.	.	.
O=S(=O)(NNC(=S)Nc1ccc(S(=O)(=O)Nc2ncccn2)cc1)c1ccc(Br)cc1	/	/	41	.	/	/	.	.
COc1cc([C@H]2Oc3cc([C@H]4Oc5cc(O)cc(O)c5C(=O)[C@@H]4O)ccc3O[C@@H]2CO)ccc1O	/	/	.	.	/	/	/	/
Cc1ccc(C(=O)N/C(=C\c2ccc3c(c2)OCO3)C(=O)Nc2ccc(C(=O)O)cc2)cc1	.	.	.	.	.	.	/	/
O=C(NNc1ccc([N+](=O)[O-])cc1)C1CC1c1ccccc1 (stereo unspecified)	.	.	43	.	/	.	.	.
O=C(O)c1ccc(O)c(O)c1	.	.	79	.	.	.	65	.
COc1ccc(N2C(=O)/C(=C/N(C)C)NC2=S)cc1	.	.	80	.	.	.	69	.
COc1cc(C(=O)Oc2cccc(C(=S)N3CCOCC3)c2)cc(OC)c1OC	/	/	.	.	/	/	/	/
SMILES	RBBP9 inhibitor	TbHK1 inh	PfM18AAP inh-1	Lipid droplet	zVAD death inh	TNF necrop inh	PfM18AAP inh-2	CTSL1 counter
O=C1c2ccccc2C(=O)c2c1ccc(C(=O)N1CCCCC1)c2NCCO	.	.	.	/	.	.	/	/
O=C1/C(=C/c2ccco2)SC(=S)N1CCC(=O)N1CCCCC1CCO (stereo unspecified)	/	/	32	.	/	/	.	.
CCN(CC)CCNc1ncnc2c1[nH]c1ccc(OC)cc12	.	.	.	/	.	.	/	/
CCNc1nc(SC(C)C(=O)Nc2ccccc2)nc(N2CCOCC2)n1 (stereo unspecified)	.	.	.	.	.	.	/	/
O=C(CCc1ccc(O)c(O)c1)NNC(=S)NCCc1ccccc1	.	.	68.4	.	.	.	30.4	.
CCC(/C=C1\Sc2ccc(OC)cc2N1CCO)=C\c1sc2ccc(OC)cc2[n+]1CCO	.	.	33.8	.	.	.	.	.
